Molecules are shown by their SMILES.

Data set [1] has as its system Influenza A virus. Briefly: Antiviral activity against Influenza A virus (A/X-31(H3N2)) infected in MDCK cells assessed as virus-induced cytopathic effect after 3 days by MTS assay. Type of data set: functional, organism-based. The procedure, abridged: (§1)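 Multicycle CPE reduction assay in 96-well MDCK cells. Cells got serial compound dilutions together with influenza virus at multiplicity of infection 0.0004 PFU per cell, then 72 h at 35 °C. CPE was read by microscopic scoring and then by MTS cell viability.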
In general terms: Cytopathic effects are the visible damage that an infection or toxin causes in cultured cells.

Data set [2] deals with Influenza A virus. Briefly: Antiviral activity against Influenza A virus (A/X-31(H3N2)) infected in MDCK cells assessed as virus-induced cytopathic effect after 3 days by microscopic analysis. The data set is classed as functional, organism-based. The settings on record: 72 h. In outline:
as §1

Data set [3] deals with Influenza A virus. Briefly: Antiviral activity against Influenza A virus (A/PR/8/34(H1N1)) infected in MDCK cells assessed as virus-induced cytopathic effect after 3 days by MTS assay. The data set is classed as functional, organism-based, A/Puerto Rico/8/1934(H1N1). In outline:
as §1

A short description of data set [4]: Cytotoxicity against dog MDCK cells assessed as cell morphology alterations by microscopic analysis. Type of data set: cell-based, Canis lupus familiaris. In outline:
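MDCK cells were exposed to serial compound dilutions and kept 72 h at 35 °C alongside the antiviral plates. MCC is the lowest concentration causing a microscopically detectable change in cell morphology.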

For data set [5], the system named is Influenza B virus. Briefly: Antiviral activity against Influenza B virus (B/HK/5/72) infected in MDCK cells assessed as virus-induced cytopathic effect after 3 days by MTS assay. The data set is classed as functional, cell-based. As to conditions: B/Hong Kong/05/1972, MDCK, 72 h. The procedure, abridged:
as §1

Data set [6] in a line: Cytotoxicity against dog MDCK cells assessed as cell viability by MTS assay. The data set is classed as cell-based, Canis lupus familiaris. For orientation: Formazan colour is commonly taken as a measure of viable cells.
Data set [7] concerns Influenza B virus. Description: Antiviral activity against Influenza B virus (B/HK/5/72) infected in MDCK cells assessed as virus-induced cytopathic effect after 3 days by microscopic analysis. Type of data set: functional, cell-based. The settings on record: B/Hong Kong/05/1972, MDCK, 72 h. The procedure, abridged: as §1
Data set [8] deals with Influenza A virus. Briefly: Antiviral activity against Influenza A virus (A/PR/8/34(H1N1)) infected in MDCK cells assessed as virus-induced cytopathic effect after 3 days by microscopic analysis. The data set is classed as functional, organism-based, A/Puerto Rico/8/1934(H1N1). In outline: as §1
Data set [9] can be described thus: Selectivity index, ratio of cytotoxic concentration for dog MDCK cells to EC50 for Influenza A virus (A/X-31(H3N2)). The data set is classed as toxicity, cell-based. As to conditions: read-out: Ratio EC50.
In data set [10] the target is Hemagglutinin (Influenza A virus (strain A/X-31 H3N2), UniProt P03438). Description: Inhibition of hemagglutininin in Influenza A virus (A/X-31(H3N2)) infected in chicken red blood cells assessed as inhibition of hemolysis preincubated for 1 hr prior to addition of red blood cells measured at pH 5.0 by spectrophotometric analysis. Type of data set: cell-based. The procedure, abridged:
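Influenza A/X-31 (H3N2) stock was preincubated with serial compound dilutions for 1 h at 37 °C. Chicken RBC were added for 10 min at 37 °C, then pelleted and resuspended in buffer holding the same compound level. pH was lowered to 5.0 for 25 min at 37 °C, then neutralised. Intact RBC were spun out and supernatant OD540 read. IC50 came from dose-response.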

[11] abbreviates: Influenza A virus, A/Puerto Rico/8/1934(H1N1), MDCK, 72 h.

Hemagglutinin, sequence (P03438 whole entry): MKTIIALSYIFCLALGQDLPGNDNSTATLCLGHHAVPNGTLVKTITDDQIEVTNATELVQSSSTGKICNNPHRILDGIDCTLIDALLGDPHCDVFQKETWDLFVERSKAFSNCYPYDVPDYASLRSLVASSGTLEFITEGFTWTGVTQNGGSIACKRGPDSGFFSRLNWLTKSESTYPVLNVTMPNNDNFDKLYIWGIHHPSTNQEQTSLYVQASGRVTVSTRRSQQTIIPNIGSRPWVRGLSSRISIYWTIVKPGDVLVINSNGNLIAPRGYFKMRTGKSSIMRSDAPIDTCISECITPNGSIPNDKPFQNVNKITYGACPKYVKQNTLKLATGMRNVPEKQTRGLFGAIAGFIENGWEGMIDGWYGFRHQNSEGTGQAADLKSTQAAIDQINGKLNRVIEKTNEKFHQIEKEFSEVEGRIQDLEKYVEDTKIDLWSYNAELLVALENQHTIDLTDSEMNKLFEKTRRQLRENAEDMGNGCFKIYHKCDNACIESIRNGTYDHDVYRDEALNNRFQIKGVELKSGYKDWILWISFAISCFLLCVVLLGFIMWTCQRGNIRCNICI

With `CC1SC2(CCCCC2)N(NC(=O)C23CC4CC(CC(C4)C2)C3)C1=O` (stereo not drawn), the EC50 in data set [1] (Influenza A virus, MDCK, 72 h) was above 100 µM; in data set [2], above 100 µM; in data set [3] (setting [11]), above 100 µM; in data set [5], above 100 µM; in [7], above 100 µM; in data set [8] (setting [11]) it was above 100 µM. In addition, the MCC in data set [4] was above 100 µM. In [6], the CC50 is above 100 µM.
Turning to `CC1CCC2(CC1)SCC(=O)N2NC(=O)C12CC3CC(CC(C3)C1)C2` (stereo not drawn), the concentration giving a half-maximal response (EC50) was above 100 µM in data set [1] (Influenza A virus, MDCK, 72 h); above 100 µM in data set [2]; above 100 µM in data set [3] (setting [11]); above 100 µM in [5]; above 100 µM in [7]; above 100 µM in data set [8] (setting [11]). Moreover, the MCC in data set [4] was above 100 µM. Besides, the half-maximal cytotoxic concentration (CC50) in data set [6] is above 100 µM.
Take `CC1CCC2(CC1)SC(C)C(=O)N2NC(=O)C12CC3CC(CC(C3)C1)C2` (stereo not drawn): the selectivity ratio in [9] is above 67. Besides, the EC50 in data set [1] (Influenza A virus, MDCK, 72 h) was 1.4 µM; in data set [2] it was 1.6 µM; in data set [3] (setting [11]) it was above 100 µM; in [5], above 100 µM; in data set [7] it was above 100 µM; in data set [8] (setting [11]) it was above 100 µM. Besides, in data set [10], the IC50 was determined as 3.7 µM. Moreover, the MCC in data set [4] was above 100 µM. Besides, in data set [6], the CC50 was above 100 µM.
For the compound `CCC1CCC2(CC1)SCC(=O)N2NC(=O)C12CC3CC(CC(C3)C1)C2` (stereo not drawn), the EC50 was 21 µM in [1] (Influenza A virus, MDCK, 72 h); above 100 µM in data set [2]; above 100 µM in data set [3] (setting [11]); above 100 µM in data set [5]; above 100 µM in data set [7]; above 100 µM in data set [8] (setting [11]). In addition, in data set [4], the MCC was above 100 µM. In addition, the CC50 in data set [6] was above 100 µM.
With `CCC1CCC2(CC1)SC(C)C(=O)N2NC(=O)C12CC3CC(CC(C3)C1)C2` (stereo not drawn), the EC50 in data set [1] (Influenza A virus, MDCK, 72 h) is 1.7 µM; in [2] it was 51 µM; in [3] (setting [11]), above 100 µM; in [5] it was above 100 µM; in data set [7], above 100 µM; in data set [8] (setting [11]) it was above 100 µM. Besides, the MCC in data set [4] was above 100 µM. The cytotoxic concentration (CC50) in data set [6] was above 100 µM.
With `CCCC1CCC2(CC1)SCC(=O)N2NC(=O)C12CC3CC(CC(C3)C1)C2` (stereo not drawn), the EC50 in data set [1] (Influenza A virus, MDCK, 72 h) was 44 µM; in data set [2], above 100 µM; in data set [3] (setting [11]), above 100 µM; in data set [5] it was above 100 µM; in data set [7], above 100 µM; in data set [8] (setting [11]), above 100 µM. The MCC in [4] was above 100 µM. For the same compound, the CC50 in [6] is above 100 µM.
Take `CCCC1CCC2(CC1)SC(C)C(=O)N2NC(=O)C12CC3CC(CC(C3)C1)C2` (stereo not drawn): the EC50 was 23 µM in data set [1] (Influenza A virus, MDCK, 72 h); 29 µM in data set [2]; above 100 µM in [3] (setting [11]); above 100 µM in [5]; above 100 µM in [7]; above 100 µM in data set [8] (setting [11]). The MCC in data set [4] is above 100 µM. Further, the CC50 in data set [6] is above 100 µM.
On to `CC(C)(C)C1CCC2(CC1)SCC(=O)N2NC(=O)C12CC3CC(CC(C3)C1)C2` (stereo not drawn), for which the EC50 was 34 µM in data set [1] (Influenza A virus, MDCK, 72 h); above 100 µM in data set [2]; 53 µM in [3] (setting [11]); above 100 µM in data set [5]; above 100 µM in data set [7]; above 100 µM in data set [8] (setting [11]). In data set [4], the MCC is above 20 µM. Moreover, the CC50 in data set [6] was above 100 µM.
Consider `CC1SC2(CCC(C(C)(C)C)CC2)N(NC(=O)C23CC4CC(CC(C4)C2)C3)C1=O` (stereo not drawn), for which the half-maximal effective concentration (EC50) in data set [1] (Influenza A virus, MDCK, 72 h) is above 100 µM; in data set [2], above 100 µM; in [3] (setting [11]), above 100 µM; in [5], above 100 µM; in [7], above 100 µM; in [8] (setting [11]) it was above 100 µM. Besides, in data set [4], the MCC is above 100 µM. Besides, the CC50 in [6] was above 100 µM.
Take `O=C1CSC2(CCC(c3ccccc3)CC2)N1NC(=O)C12CC3CC(CC(C3)C1)C2` (stereo not drawn): the EC50 was above 100 µM in data set [1] (Influenza A virus, MDCK, 72 h); above 100 µM in data set [2]; above 100 µM in [3] (setting [11]); above 100 µM in [5]; above 100 µM in [7]; above 100 µM in data set [8] (setting [11]). For the same compound, the MCC in [4] is above 20 µM. The CC50 in [6] was above 100 µM.
Consider `CC1SC2(CCC(c3ccccc3)CC2)N(NC(=O)C23CC4CC(CC(C4)C2)C3)C1=O` (stereo not drawn), for which the EC50 in data set [1] (Influenza A virus, MDCK, 72 h) is above 100 µM; in data set [2], above 100 µM; in [3] (setting [11]), above 100 µM; in data set [5] it was above 100 µM; in data set [7] it was above 100 µM; in data set [8] (setting [11]) it was above 100 µM. In [4], the MCC turned out to be 20 µM. In addition, the CC50 in data set [6] stood at 42 µM.
`Cc1nc2sccn2c1C(=O)NN1C(=O)C(C)SC12CCC(C)CC2` (stereo not drawn): the EC50 in data set [1] (Influenza A virus, MDCK, 72 h) was 9 µM; in data set [2], 6.8 µM; in data set [3] (setting [11]), above 100 µM; in [5], above 100 µM; in data set [7] it was above 100 µM; in data set [8] (setting [11]) it was above 100 µM. The MCC in data set [4] is above 100 µM. For the same compound, in [6], the CC50 is above 100 µM.
On to `NC12CC3CC(CC(C3)C1)C2` [AMANTADINE], for which the EC50 in data set [1] (Influenza A virus, MDCK, 72 h) was 208 µM; in [2], 224 µM; in data set [3] (setting [11]) it was 75 µM; in data set [5] it was above 500 µM; in data set [7] it was above 500 µM; in [8] (setting [11]), 58 µM. For the same compound, the MCC in data set [4] is above 500 µM. Besides, the 50% cytotoxic concentration (CC50) in data set [6] is above 500 µM.
With `NC(=O)c1ncn([C@@H]2O[C@H](CO)[C@@H](O)[C@H]2O)n1` [RIBAVIRIN], the EC50 in data set [1] (mdck) worked out at 8.5 µM; in [3] (mdck), 8.4 µM; in data set [5], 0.14 µM; in data set [7], 0.094 µM; in data set [8] (mdck), 8.9 µM. The MCC in [4] is above 20 µM. In addition, the CC50 in [6] was above 100 µM.
In the case of `CC(N)C12CC3CC(CC(C3)C1)C2` (stereo not drawn) [RIMANTADINE], the 50% effective concentration (EC50) is 40 µM in data set [1] (Influenza A virus, MDCK, 72 h); 45 µM in data set [2]; 2.5 µM in [3] (setting [11]); above 500 µM in data set [5]; above 500 µM in data set [7]; 2.7 µM in data set [8] (setting [11]). Further, the CC50 in data set [6] is 218 µM.
With `CC(=O)N[C@H]1[C@H]([C@H](O)[C@H](O)CO)OC(C(=O)O)=C[C@@H]1NC(=N)N` [ZANAMIVIR], the EC50 in data set [1] (Influenza A virus, MDCK, 72 h) turned out to be 53 µM; in [2] it was 12 µM; in data set [3] (setting [11]), 0.48 µM; in data set [5] it was 0.063 µM; in data set [7], 0.072 µM; in data set [8] (setting [11]) it was 0.44 µM. In addition, in data set [4], the MCC was above 100 µM. In data set [6], the CC50 was above 100 µM.

By EC50 is commonly meant the concentration that produces a half-maximal response. The CC50 is the concentration at which the toxic effect on the cells reaches its halfway point. As usually defined, the IC50 is the concentration needed to halve the response being measured.

The values above are taken from ChEMBL document CHEMBL2203281, “Microwave assisted synthesis and anti-influenza virus activity of 1-adamantyl substituted N-(1-thia-4-azaspiro[4.5]decan-4-yl)carboxamide derivatives” (Bioorg Med Chem, 2012).
